Measured values from ChEMBL document CHEMBL3525966, “Compartmental and enzyme kinetic modeling to elucidate the biotransformation pathway of a centrally acting antitrypanosomal prodrug” (Drug Metab Dispos, 2013).

Columns and labels:
Liver microsome [1] = test: Prodrug conversion in rat liver microsomes assessed as elution time at 10 uM after 180 mins incubation by HPLC-UV chromatography; type: ADME; conditions: 3 h
How it was run: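 HLM or RLM (0.5 mg/mL) were incubated in triplicate in 100 mM phosphate pH 7.4 with 10 mM MgCl2 and an NADPH-regenerating system (1 mM NADP+, glucose 6-phosphate, G6PDH). DB868 was 10 µM. Sampled up to 180 min. Prodrug and metabolites were measured by HPLC-UV at 359 nm and expressed relative to initial prodrug; DB829 LLOQ 50 nM.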

Liver microsome [2] = test: Drug metabolism in rat liver microsomes assessed as (Z)-N'-hydroxy-6-(5-(5-((Z)-N'-methoxycarbamimidoyl)pyridin-2-yl)furan-2-yl nicotinimidamide formation measured by HPLC-MS/MS analysis; type: ADME
How it was run: (§1)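 M1 formation kinetics: HLM or RLM (0.5 mg/mL) in phosphate pH 7.4 with MgCl2, DB868 0.1–100 µM, started with 2 mM NADPH. Run 5 min (HLM) or 10 min (RLM) under initial-rate conditions (<20% consumption) in triplicate. Quantified by HPLC/MS/MS with d6-DB868 internal standard. Fitted to a one-enzyme (HLM) or two-enzyme (RLM) Michaelis–Menten model; Clint = Vmax/Km.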

Cytochrome P450 3A4 = Cytochrome P450 3A4 (Homo sapiens, UniProt P08684); test: Prodrug conversion assessed as human recombinant CYP3A4-mediated (Z)-N'-hydroxy-6-(5-(5-((Z)-N'-methoxycarbamimidoyl)pyridin-2-yl)furan-2-yl) nicotinimidamide formation at 5 uM after 180 mins incubation by HPLC-UV chromatogram; type: ADME; conditions: recombinant enzyme, 15 min, in the assay text read “15 mins” for “180 mins”
Chain of Cytochrome P450 3A4 (P08684 whole entry): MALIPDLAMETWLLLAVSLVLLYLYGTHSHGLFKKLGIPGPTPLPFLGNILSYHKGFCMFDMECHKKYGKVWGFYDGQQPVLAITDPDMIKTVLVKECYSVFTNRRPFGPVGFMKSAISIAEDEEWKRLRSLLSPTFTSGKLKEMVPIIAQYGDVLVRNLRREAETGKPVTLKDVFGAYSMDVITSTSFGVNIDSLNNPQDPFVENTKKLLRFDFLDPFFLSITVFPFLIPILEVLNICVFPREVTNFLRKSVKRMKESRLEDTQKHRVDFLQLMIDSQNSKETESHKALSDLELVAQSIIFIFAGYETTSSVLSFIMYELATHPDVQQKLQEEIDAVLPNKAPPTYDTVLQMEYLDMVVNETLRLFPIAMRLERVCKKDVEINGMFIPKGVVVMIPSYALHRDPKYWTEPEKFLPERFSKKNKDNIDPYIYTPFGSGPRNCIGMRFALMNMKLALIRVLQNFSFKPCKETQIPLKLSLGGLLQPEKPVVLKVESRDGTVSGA
How it was run: (§2)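 Insect-cell-expressed human or rat P450 (with NADPH-P450 reductase, some also with cytochrome b5) at 0.1 pmol/µL in 100 mM potassium phosphate pH 7.4 with 10 mM MgCl2. DB868 (for M1) or M1 (for M2) was added at 5 µM (0.5% DMSO) and started with 2 mM NADPH. Stopped after 15 min with ice-cold acetonitrile, then HPLC-UV. Duplicate incubations.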

Cytochrome P450 1A2 [3] = target: T1, Cytochrome P450 1A2 (Homo sapiens, UniProt P05177); test: Prodrug conversion assessed as human recombinant CYP1A2-mediated (3Z,3'Z)-6,6'-(furan-2,5-diyl)bis(N'-hydroxynicotinimidamide) formation at 5 uM after 180 mins incubation by HPLC-UV chromatogram; type: ADME; conditions: recombinant enzyme, 15 min, in the assay text read “15 mins” for “180 mins”; how it was run: as §2
T1 sequence (P05177 whole entry): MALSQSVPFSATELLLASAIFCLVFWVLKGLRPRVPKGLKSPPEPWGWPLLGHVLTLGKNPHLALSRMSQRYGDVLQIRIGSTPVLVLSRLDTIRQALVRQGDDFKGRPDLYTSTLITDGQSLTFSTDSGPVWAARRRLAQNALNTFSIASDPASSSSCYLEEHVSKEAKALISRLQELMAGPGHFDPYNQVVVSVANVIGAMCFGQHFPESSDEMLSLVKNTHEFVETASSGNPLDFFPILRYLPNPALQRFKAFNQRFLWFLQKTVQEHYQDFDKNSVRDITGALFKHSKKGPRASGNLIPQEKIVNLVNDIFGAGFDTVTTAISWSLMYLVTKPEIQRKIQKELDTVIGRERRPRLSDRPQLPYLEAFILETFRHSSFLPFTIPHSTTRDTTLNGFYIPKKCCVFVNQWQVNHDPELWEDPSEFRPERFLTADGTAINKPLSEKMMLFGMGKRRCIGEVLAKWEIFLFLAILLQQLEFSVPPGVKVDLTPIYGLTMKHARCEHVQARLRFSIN

Cytochrome P450 4F1 = target: T2, Cytochrome P450 4F1 (Rattus norvegicus, UniProt P33274); test: Prodrug conversion assessed as rat purified CYP4F1-mediated (Z)-N'-hydroxy-6-(5-(5-((Z)-N'-methoxycarbamimidoyl)pyridin-2-yl)furan-2-yl) nicotinimidamide formation at 5 uM after 30 mins incubation by HPLC-UV chromatogram; conditions: purified enzyme
T2 sequence (P33274 whole entry): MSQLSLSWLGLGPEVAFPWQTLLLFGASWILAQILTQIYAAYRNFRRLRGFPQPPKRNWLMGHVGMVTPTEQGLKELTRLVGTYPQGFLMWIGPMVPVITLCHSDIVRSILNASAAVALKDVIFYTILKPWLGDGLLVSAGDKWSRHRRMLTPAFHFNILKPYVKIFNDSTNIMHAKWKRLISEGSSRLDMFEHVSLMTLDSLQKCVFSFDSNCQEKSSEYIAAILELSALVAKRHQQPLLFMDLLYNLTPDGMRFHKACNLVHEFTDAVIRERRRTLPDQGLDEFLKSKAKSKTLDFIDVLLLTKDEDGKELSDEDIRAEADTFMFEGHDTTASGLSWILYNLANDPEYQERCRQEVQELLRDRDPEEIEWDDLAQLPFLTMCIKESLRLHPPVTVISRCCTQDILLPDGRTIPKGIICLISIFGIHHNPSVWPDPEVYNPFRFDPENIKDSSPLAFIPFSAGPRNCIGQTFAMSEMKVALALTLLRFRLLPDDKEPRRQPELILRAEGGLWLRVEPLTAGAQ

Liver microsome [4] = test: Drug metabolism in rat liver microsomes assessed as (Z)-N'-hydroxy-6-(5-(5-((Z)-N'-methoxycarbamimidoyl)pyridin-2-yl)furan-2-yl nicotinimidamide formation measured per mg of protein by HPLC-MS/MS analysis; type: ADME; how it was run: as §1
Cytochrome P450 1A2 [5] = target: T3, Cytochrome P450 1A2 (Rattus norvegicus, UniProt P04799); test: Prodrug conversion assessed as rat recombinant CYP1A2-mediated (3Z,3'Z)-6,6'-(furan-2,5-diyl)bis(N'-hydroxynicotinimidamide) formation at 5 uM after 180 mins incubation by HPLC-UV chromatogram; type: ADME; conditions: recombinant enzyme, 15 min, in the assay text read “15 mins” for “180 mins”; how it was run: as §2
T3 sequence (P04799 whole entry): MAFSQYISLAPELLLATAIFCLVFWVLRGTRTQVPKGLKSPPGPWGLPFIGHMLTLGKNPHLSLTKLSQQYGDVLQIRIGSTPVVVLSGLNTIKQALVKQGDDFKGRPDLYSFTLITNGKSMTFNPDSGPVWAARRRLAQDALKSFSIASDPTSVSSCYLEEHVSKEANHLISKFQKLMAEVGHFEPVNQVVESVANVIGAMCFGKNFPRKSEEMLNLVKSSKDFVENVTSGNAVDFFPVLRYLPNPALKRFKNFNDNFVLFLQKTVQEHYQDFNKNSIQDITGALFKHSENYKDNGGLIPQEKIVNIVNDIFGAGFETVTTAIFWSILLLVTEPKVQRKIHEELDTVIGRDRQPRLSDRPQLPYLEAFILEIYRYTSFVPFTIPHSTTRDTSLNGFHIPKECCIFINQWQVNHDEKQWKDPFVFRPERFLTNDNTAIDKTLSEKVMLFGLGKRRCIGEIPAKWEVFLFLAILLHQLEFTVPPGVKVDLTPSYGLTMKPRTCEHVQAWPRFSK

Liver microsome [6] = test: Drug metabolism in human liver microsomes assessed as (Z)-N'-hydroxy-6-(5-(5-((Z)-N'-methoxycarbamimidoyl)pyridin-2-yl)furan-2-yl nicotinimidamide formation measured per mg of protein by HPLC-MS/MS analysis; type: ADME; how it was run: as §1
Liver microsome [7] = test: Ratio of drug metabolism in […] to drug metabolism in rat hepatocytes at 10 uM after 4 hrs of incubation by HPLC-MS/MS analysis; type: ADME, cell-based, Hepatocyte

Retention_time (Liver microsome [1]): 18.5 min
Km (Liver microsome [2]): 0.5 µM
Drug metabolism (Cytochrome P450 3A4): metabolite_detected
Drug metabolism (Cytochrome P450 1A2 [3]): metabolite_detected
Drug metabolism (Cytochrome P450 4F1): metabolite_detected
Vmax (Liver microsome [4]): 12 pmol/min
Drug metabolism (Cytochrome P450 1A2 [5]): metabolite_detected
Vmax (Liver microsome [6]): 340 pmol/min
Ratio (Liver microsome [7]): 25
Structure (SMILES): CO/N=C(\N)c1ccc(-c2ccc(-c3ccc(/C(N)=N/OC)cn3)o2)nc1.Cl
